The source made the active and inactive calls. The rule behind the calls is not given here.
How the values were obtained:
[1] = system: HeLa; test: Cell cycle arrest in human HeLa cells assessed as accumulation at sub-G1 phase at 2 times IC50 after 24 hrs in presence of caspase-3 inhibitor Z-DEVD-FMK by propidium iodide-staining based flow cytometric method; assay type: functional
How it was run: (§1)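 HeLa cells pretreated 2 h with 40 μM peptide caspase inhibitor (Z-DEVD-FMK caspase-3, Z-IETD-FMK caspase-8 or Z-LEHD-FMK caspase-9), then exposed to 2×IC50 compound; subG1 fraction by propidium iodide flow cytometry, compared with samples lacking inhibitor.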

[2] = system: HeLa; test: Downregulation of miR-133b expression in human HeLa cells at 10 uM after 24 hrs by RT-qPCR method; assay type: functional, cell-based
[3] = system: DNA; test: Reversal of Fe2+-induced Escherichia coli pUC19 DNA cleavage at 1:2 compound to Fe2+ mole ratio after 90 mins by agarose gel electrophoresis method; assay type: functional
How it was run: (§2)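 Compound (4 μL of 2 mM) preincubated with FeSO4 (1 or 2 μL of 8 mM; compound:Fe 1:1 or 1:2) in bicarbonate buffer 60 min at 37 °C, then pUC19 added for another 90 min; products resolved on 1% agarose gel, ethidium bromide stained.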

[4] = system: MRC5; test: Induction of DNA damage in human MRC5 cells assessed as formation of DNA breaks at 25 uM after 24 hrs by comet assay relative to control; assay type: functional
How it was run: (§3)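 MRC-5 cells exposed 24 h to 3.125–25 μM compound; DNA damage scored as % tail DNA (tail intensity) by comet assay. PBS negative control; H2O2 50 μM 5 min in-gel positive control. Triplicate, repeated twice; mean ± SD.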

[5] = system: HeLa; test: Cell cycle arrest in human HeLa cells assessed as accumulation at sub-G1 phase at 2 times IC50 after 24 hrs in presence of caspase-9 inhibitor Z-LEHD-FMK by propidium iodide-staining based flow cytometric method; assay type: functional; how it was run: as §1
[6] = system: Calf thymus DNA; test: Binding affinity to calf thymus DNA assessed as hypochromism at 10 to 20 uM after 90 mins by UV/visible spectrophotometric analysis; assay type: nucleic-acid assay; conditions: Bos taurus
How it was run: (§4)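 CT-DNA stock in 10 mM Tris-HCl pH 7.9 (A260/A280 1.89–2.01; concentration from ε260 6600 M–1 cm–1). Compound (10, 20 or 40 μM) plus CT-DNA (95 μM) in 40 mM bicarbonate pH 8.4, 37 °C 90 min; spectra 200–800 nm. Hyper/hypochromism at 259 nm from bound versus summed free compound and DNA extinction; triplicate.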

[7] = system: DNA; test: Induction of Escherichia coli pUC19 DNA cleavage at 0.05 to 0.4 mM after 90 mins by agarose gel electrophoresis method; assay type: nucleic-acid assay
How it was run: (§5)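 Plasmid pUC19 (from E. coli XL1 blue; 460 ng, 12 nM) incubated with compound (0.05–0.4 mM; from 2 mM DMSO stock) in 20 μL 40 mM bicarbonate pH 8.4 at 37 °C for 90 min; 1% agarose gel in TAE at 80 V, ethidium bromide staining, UV at 312 nm; supercoiled/nicked/linear forms scored.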

[8] = system: MRC5; test: Cytotoxicity against human MRC5 cells assessed as decrease in cell survival after 72 hrs by MTT assay; assay type: cell-based; conditions: MRC5, 72 h
How it was run: (§6)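 HeLa (2000/well), A549 and MRC-5 (5000/well) seeded 20 h before treatment; HL-60 (7000/well) 2 h before. Five concentrations (6.25–100 μM or 3.125–50 μM) from 5 mM DMSO stocks, final DMSO ≤1%, 72 h; survival by MTT. Cisplatin positive control; three independent experiments in triplicate.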

[9] = system: DNA; test: Reversal of Fe2+-induced Escherichia coli pUC19 DNA cleavage at 1:1 compound to Fe2+ mole ratio after 90 mins by agarose gel electrophoresis method; assay type: functional; how it was run: as §2
[10] = system: A549; test: Cytotoxicity against human A549 cells assessed as decrease in cell survival after 72 hrs by MTT assay; assay type: functional, cell-based; conditions: A549, 72 h; how it was run: as §6
[11] = system: HL-60; test: Cytotoxicity against human HL60 cells assessed as decrease in cell survival after 72 hrs by MTT assay; assay type: functional, cell-based; conditions: HL-60, 72 h; how it was run: as §6
[12] = system: HeLa; test: Upregulation of MMP9 gene expression in human HeLa cells at 10 uM after 24 hrs by RT-qPCR method; assay type: functional, cell-based
[13] = system: HeLa; test: Cell cycle arrest in human HeLa cells assessed as decrease in cell levels at G1 phase at 2 times IC50 after 24 hrs by propidium iodide staining-based flow cytometric method; assay type: functional
How it was run: (§7)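 HeLa cells treated 24 h at IC50 or 2×IC50 (from 72 h assay), fixed in 70% ethanol, stored at –20 °C ≥1 week, RNase A 30 min 37 °C, propidium iodide stained; flow cytometry, 10 000 gated events. Mean ± SD of three independent experiments; one-way ANOVA with Dunnett's post-test, p < 0.05.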

[14] = system: HeLa; test: Downregulation of VEGFA gene expression in human HeLa cells at 10 uM after 24 hrs by RT-qPCR method; assay type: functional, cell-based
[15] = system: HeLa; test: Downregulation of miR-155 expression in human HeLa cells at 10 uM after 24 hrs by RT-qPCR method; assay type: functional, cell-based
[16] = system: HeLa; test: Prooxidant activity in human HeLa cells assessed as increase in H2O2-induced reactive oxygen species at 10 uM preincubated for 24 hrs followed by H2O2 addition and measured after 30 mins by dichlorofluorescein dye-based flow cytometric method; assay type: functional, cell-based
How it was run: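 HeLa cells pretreated 24 h with 10 μM compound, washed, loaded with 30 μM DCFH-DA in PBS 45 min at 37 °C. One portion read directly (endogenous ROS); other portion exposed to 10 mM H2O2 30 min at 37 °C. DCF green fluorescence by flow cytometry, 20 000 events per sample; mean ± SD of two independent experiments.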

[17] = system: Calf thymus DNA; test: Displacement of Hoechst 33258 from calf thymus DNA assessed as fluorescence intensity of compound-DNA complex at 22 uM by fluorescence spectrophotometric analysis relative to control; assay type: nucleic-acid assay; conditions: Bos taurus
How it was run: (§8)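 CT-DNA 100 μM (per phosphate) in 40 mM bicarbonate pH 8.4 pretreated 20 min with Hoechst 33258 (28 μM final), then compound added stepwise. Excitation 350 nm, emission 390–550 nm, read at 444 nm, 10 nm slits; H–DNA as control. Quenching constant K by Stern–Volmer, I0/I versus r = [compound]/[DNA]; triplicate.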

[18] = system: MRC5; test: Induction of DNA damage in human MRC5 cells assessed as formation of DNA breaks after 24 hrs by comet assay; assay type: functional, cell-based; how it was run: as §3
[19] = system: HeLa; test: Cell cycle arrest in human HeLa cells assessed as accumulation at G2/M phase at 2 times IC50 after 24 hrs by propidium iodide staining-based flow cytometric method; assay type: functional; how it was run: as §7
[20] = Antioxidant activity assessed as DPPH free radical scavenging activity after 30 mins; assay type: functional
How it was run: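 DPPH (0.05 mM in methanol) mixed with equal volume of compound (DMSO solution diluted in methanol), kept in dark at room temperature 30 min; absorbance at 517 nm, methanol control, ascorbic acid positive control. IC50 = concentration giving 50% of maximum scavenging; mean ± SD of independent triplicate experiments.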

[21] = system: HeLa; test: Cell cycle arrest in human HeLa cells assessed as accumulation at sub-G1 phase at 2 times IC50 after 24 hrs in presence of caspase-8 inhibitor Z-IETD-FMK by propidium iodide-staining based flow cytometric method; assay type: functional; how it was run: as §1
[22] = system: HeLa; test: Downregulation of TIMP3 gene expression in human HeLa cells at 10 uM after 24 hrs by RT-qPCR method; assay type: functional, cell-based
[23] = system: HeLa; test: Downregulation of miR-21 expression in human HeLa cells at 10 uM after 24 hrs by RT-qPCR method; assay type: functional, cell-based
[24] = system: HeLa; test: Upregulation of miR-206 expression in human HeLa cells at 10 uM after 24 hrs by RT-qPCR method; assay type: functional, cell-based
[25] = system: Calf thymus DNA; test: Binding affinity to calf thymus DNA after 90 mins by spectroscopic titration method; assay type: nucleic-acid assay; conditions: Bos taurus
How it was run: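 Compound fixed at 40 μM titrated with CT-DNA (2.2–13 × 10–5 M) in 40 mM bicarbonate pH 8.4 after 90 min at 37 °C; absorbance at 259 nm per DNA level. Kb from slope/intercept ratio of [DNA]/(εa–εf) versus [DNA] plot; triplicate assays.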

[26] = system: Calf thymus DNA; test: Binding affinity to calf thymus DNA assessed as hypochromism at 40 uM after 90 mins by UV/visible spectrophotometric analysis; assay type: nucleic-acid assay; conditions: Bos taurus; how it was run: as §4
[27] = system: Calf thymus DNA; test: Displacement of Hoechst 33258 from calf thymus DNA assessed as quenching constant by fluorescence spectrophotometric analysis; assay type: nucleic-acid assay; conditions: Bos taurus; how it was run: as §8
[28] = system: HeLa; test: Downregulation of MMP2 gene expression in human HeLa cells at 10 uM after 24 hrs by RT-qPCR method; assay type: functional, cell-based
[29] = system: Calf thymus DNA; test: Binding affinity to calf thymus DNA at 10 to 40 uM after 90 mins by UV/visible spectrophotometric analysis; assay type: nucleic-acid assay; conditions: Bos taurus; how it was run: as §4
[30] = system: HeLa; test: Cell cycle arrest in human HeLa cells assessed as accumulation at sub-G1 phase at IC50 and 2 times IC50 after 24 hrs by propidium iodide staining-based flow cytometric method; assay type: functional; how it was run: as §7
[31] = system: HeLa; test: Cytotoxicity against human HeLa cells assessed as decrease in cell survival after 72 hrs by MTT assay; assay type: functional, cell-based; how it was run: as §6
[32] = system: EA.hy 926; test: Antiangiogenic activity in human EAhy926 cells assessed as inhibition of tubular structures formation at IC20 after 20 hrs by inverted phase-contrast microscopic method; assay type: functional, cell-based
[33] = system: Calf thymus DNA; test: Binding affinity to calf thymus DNA assessed as hyperchromism at 10 to 20 uM after 90 mins by UV/visible spectrophotometric analysis; assay type: nucleic-acid assay; conditions: Bos taurus; how it was run: as §4
[34] = system: DNA; test: Induction of Escherichia coli pUC19 DNA cleavage after 90 mins by agarose gel electrophoresis method; assay type: nucleic-acid assay; how it was run: as §5

| Structure (SMILES) | Activity [1] | Activity [2] | Activity [3] | Activity [4] [%] | Activity [5] | IC50 [8] [µM] | Activity [9] | IC50 [10] [µM] | IC50 [11] [µM] | Activity [12] | Activity [13] | Activity [14] | Activity [15] | Activity [16] | Activity [17] [%] | Activity [18] | Activity [19] | IC50 [20] [µM] | Activity [21] | Activity [22] | other results |
| --- | --- | --- | --- | --- | --- | --- | --- | --- | --- | --- | --- | --- | --- | --- | --- | --- | --- | --- | --- | --- | --- |
| O=C(/C=C/c1ccc(C(=O)Nc2nnc(-c3ccc(O)c(O)c3)s2)cc1)c1ccccc1 | inactive | Active | Active | 45 | inactive | 36 | Active | 42.8 | 8.4 | Active | Active | inactive | Active | Active | 58 | Dose-dependent effect | Active | 12 | inactive | Active | Activity [6]: 13%; Activity [7]: inactive; Activity [23]: Active; Activity [24]: Active; Kb [25]: 1.09 ×10³ /M; Activity [26]: inactive; K [27]: 3.3; Activity [28]: Active; Activity [29]: Active; Activity [30]: Active; IC50 [31]: 9.37 µM |
| O=C(Nc1nnc(-c2ccc(O)c(O)c2)s1)c1ccc(/C=C/C(=O)c2cccs2)cc1 | inactive | Active | Active | 25 | inactive | 68.5 | Active | 47.9 | 15.7 | Active | Active | Active | Active | inactive | 51 | Dose-dependent effect | Active | 11.1 | inactive | Active | inhibition [32]: Active; Activity [33]: Active; Activity [34]: inactive; Activity [23]: Active; Activity [24]: inactive; Kb [25]: 1.01 ×10³ /M; K [27]: 4.66; Activity [28]: Active; Activity [29]: Active; Activity [30]: Active; IC50 [31]: 12.7 µM |
